In ChEMBL document CHEMBL1909512, “Indolin-2-one p38α inhibitors III: bioisosteric amide replacement” (Bioorg Med Chem Lett, 2011):
pIC50: −log10 of the molar value.

What was measured:
Blood = experiment: Inhibition of LPS-induced TNFalpha release in human whole blood after 24 hrs by ELISA; assay type: functional, tissue-based
Liver microsomes [1] = experiment: Metabolic stability in human liver microsomes in absence of NADPH; assay type: ADME, Microsome
Liver microsomes [2] = experiment: Metabolic stability in rat liver microsomes in absence of NADPH; assay type: ADME, Microsome
[3] = Metabolic stability in rat liver microsomes assessed as compound turnover at 5 uM after 30 mins in presence of NADPH; assay type: ADME, Microsome; settings: read-out: Drug metabolism
Procedure, shortened: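 5 µM test compound incubated with rat or human hepatic microsomes (1 mg/mL) plus NADPH for 30 min at 37 °C; result given as % turnover.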

[4] = Metabolic stability in human liver microsomes assessed as compound turnover at 5 uM after 30 mins in presence of NADPH; assay type: ADME, Microsome; settings: read-out: Drug metabolism
Liver microsomes [5] = experiment: Metabolic stability in human liver microsomes assessed as compound turnover at 5 uM after 30 mins in absence of NADPH; assay type: ADME, Microsome; settings: 0.5 h
CHO [6] = experiment: Cytotoxicity against CHO cells at 100 uM; assay type: cell-based, Cricetulus griseus; settings: chinese hamster
[7] = target: Mitogen-activated protein kinase 14 (Homo sapiens, UniProt Q16539)
[8] = Apparent passive permeability from apical to basolateral side of the human Caco2 cells at 12.5 uM; assay type: ADME, cell-based; settings: Caco-2
Procedure, shortened: (§1)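 Passive permeability across Caco-2 monolayer measured with 12.5 µM test compound in both directions (apical-to-basal and basal-to-apical); Papp reported in 10^-6 cm/s.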

[9] = Apparent passive permeability from basolateral to apical side of the human Caco2 cells at 12.5 uM; assay type: ADME, cell-based; settings: Caco-2; procedure, shortened: as §1
CHO [10] = experiment: Cytotoxicity against CHO cells at 200 uM; assay type: cell-based, Cricetulus griseus; settings: chinese hamster
[11] = Half life in rat at 1 mg/kg, iv; assay type: ADME, organism-based; parameters: dose 1 mg/kg, route intravenous; settings: in vivo
[12] = Cmax in rat at 1 mg/kg, iv; assay type: ADME, organism-based; parameters: dose 1 mg/kg, route intravenous; settings: in vivo
[13] = Clearance in rat at 1 mg/kg, iv; assay type: ADME, organism-based; parameters: dose 1 mg/kg, route intravenous; settings: in vivo
[14] = AUC (0 to infinity) in rat at 1 mg/kg, iv; assay type: ADME, organism-based; parameters: time infinity, dose 1 mg/kg, route intravenous; settings: plasma
[15] = Volume of distribution at steady state in rat at 1 mg/kg, iv; assay type: ADME, organism-based; parameters: dose 1 mg/kg, route intravenous; settings: in vivo, read-out: Vdss
[16] = Mean residence time in rat at 1 mg/kg, iv; assay type: ADME, organism-based; parameters: dose 1 mg/kg, route intravenous; settings: in vivo
[17] = Cmax in rat at 10 mg/kg, po; assay type: ADME, organism-based; parameters: dose 10 mg/kg, route oral; settings: in vivo
[18] = AUC (0 to infinity) in rat at 10 mg/kg, po; assay type: ADME, organism-based; parameters: time infinity, dose 10 mg/kg, route oral; settings: plasma
[19] = Oral bioavailability in rat at 10 mg/kg; assay type: ADME, organism-based; settings: in vivo
Cytochrome P450 3A4 = Cytochrome P450 3A4 (Homo sapiens, UniProt P08684); experiment: Inhibition of human CYP3A4; assay type: ADME
Cytochrome P450 2C9 = Cytochrome P450 2C9 (Homo sapiens, UniProt P11712); experiment: Inhibition of human CYP2C9; assay type: ADME
Cytochrome P450 2C19 = Cytochrome P450 2C19 (Homo sapiens, UniProt P33261); experiment: Inhibition of human CYP2C19; assay type: ADME
Cytochrome P450 2D6 = Cytochrome P450 2D6 (Homo sapiens, UniProt P10635); experiment: Inhibition of human CYP2D6; assay type: ADME
Rattus norvegicus = experiment: Antiinflammatory activity in rat assessed as inhibition of LPS-induced TNFalpha production plasma administered orally 1 hr prior to LPS challenge measured after 1.5 hrs by ELISA; assay type: functional
hERG = hERG (Homo sapiens, UniProt Q12809); experiment: Inhibition of human ERG expressed in HEK293 cells at 10 uM; assay type: cell-based; settings: HEK293 cells that express hERG
[20] = target: T1, 5-hydroxytryptamine receptor 1B (Homo sapiens, UniProt P28222); experiment: Inhibition of 5-HT1B
[21] = target: T2, RAF proto-oncogene serine/threonine-protein kinase (Homo sapiens, UniProt P04049); experiment: Inhibition of cRaf
[22] = target: T3, High affinity nerve growth factor receptor (Homo sapiens, UniProt P04629); experiment: Inhibition of human TrkA
Target sequence in this assay (P04629 whole entry): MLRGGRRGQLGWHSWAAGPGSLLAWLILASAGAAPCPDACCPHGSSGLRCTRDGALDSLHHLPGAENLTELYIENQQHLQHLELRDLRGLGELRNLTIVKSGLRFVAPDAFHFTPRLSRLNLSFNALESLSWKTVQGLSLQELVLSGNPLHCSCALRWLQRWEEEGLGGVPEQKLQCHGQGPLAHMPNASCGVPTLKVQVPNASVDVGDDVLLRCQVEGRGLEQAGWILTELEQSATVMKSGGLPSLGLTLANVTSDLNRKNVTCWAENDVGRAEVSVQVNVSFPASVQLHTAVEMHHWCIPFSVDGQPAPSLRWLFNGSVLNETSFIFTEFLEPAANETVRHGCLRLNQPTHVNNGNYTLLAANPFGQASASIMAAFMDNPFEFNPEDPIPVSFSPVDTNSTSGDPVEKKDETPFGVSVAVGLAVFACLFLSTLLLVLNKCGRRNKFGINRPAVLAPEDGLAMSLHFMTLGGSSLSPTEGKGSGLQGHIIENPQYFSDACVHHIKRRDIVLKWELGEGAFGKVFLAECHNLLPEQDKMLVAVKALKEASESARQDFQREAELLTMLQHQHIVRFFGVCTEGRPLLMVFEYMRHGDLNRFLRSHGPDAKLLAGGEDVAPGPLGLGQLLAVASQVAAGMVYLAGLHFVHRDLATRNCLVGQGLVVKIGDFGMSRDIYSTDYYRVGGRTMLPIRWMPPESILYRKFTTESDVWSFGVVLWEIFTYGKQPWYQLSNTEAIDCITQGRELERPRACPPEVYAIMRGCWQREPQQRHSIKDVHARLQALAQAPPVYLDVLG

Cytochrome P450 1A2 = target: T4, Cytochrome P450 1A2 (Homo sapiens, UniProt P05177); experiment: Inhibition of human CYP1A2; assay type: ADME
T4 sequence (P05177 whole entry): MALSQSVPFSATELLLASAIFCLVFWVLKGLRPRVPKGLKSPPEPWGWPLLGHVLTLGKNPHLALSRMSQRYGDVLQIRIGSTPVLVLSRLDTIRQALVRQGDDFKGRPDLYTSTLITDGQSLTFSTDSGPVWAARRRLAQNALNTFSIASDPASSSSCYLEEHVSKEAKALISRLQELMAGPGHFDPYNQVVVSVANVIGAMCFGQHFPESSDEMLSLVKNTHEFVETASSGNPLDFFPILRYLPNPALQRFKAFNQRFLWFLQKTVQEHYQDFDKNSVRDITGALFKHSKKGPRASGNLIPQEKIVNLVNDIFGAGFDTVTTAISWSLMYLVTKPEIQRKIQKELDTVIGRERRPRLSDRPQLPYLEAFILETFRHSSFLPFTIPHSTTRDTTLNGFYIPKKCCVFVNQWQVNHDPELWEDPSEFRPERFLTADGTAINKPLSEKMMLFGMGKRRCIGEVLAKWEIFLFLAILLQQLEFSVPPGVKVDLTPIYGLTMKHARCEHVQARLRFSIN

[23] = target: T1, 5-hydroxytryptamine receptor 1B; settings: 10 uM
[24] = target: T2, RAF proto-oncogene serine/threonine-protein kinase; settings: 10 uM
[25] = target: T3, High affinity nerve growth factor receptor; settings: 10 uM
Target sequence in this assay (P04629 33-796 limits assumed): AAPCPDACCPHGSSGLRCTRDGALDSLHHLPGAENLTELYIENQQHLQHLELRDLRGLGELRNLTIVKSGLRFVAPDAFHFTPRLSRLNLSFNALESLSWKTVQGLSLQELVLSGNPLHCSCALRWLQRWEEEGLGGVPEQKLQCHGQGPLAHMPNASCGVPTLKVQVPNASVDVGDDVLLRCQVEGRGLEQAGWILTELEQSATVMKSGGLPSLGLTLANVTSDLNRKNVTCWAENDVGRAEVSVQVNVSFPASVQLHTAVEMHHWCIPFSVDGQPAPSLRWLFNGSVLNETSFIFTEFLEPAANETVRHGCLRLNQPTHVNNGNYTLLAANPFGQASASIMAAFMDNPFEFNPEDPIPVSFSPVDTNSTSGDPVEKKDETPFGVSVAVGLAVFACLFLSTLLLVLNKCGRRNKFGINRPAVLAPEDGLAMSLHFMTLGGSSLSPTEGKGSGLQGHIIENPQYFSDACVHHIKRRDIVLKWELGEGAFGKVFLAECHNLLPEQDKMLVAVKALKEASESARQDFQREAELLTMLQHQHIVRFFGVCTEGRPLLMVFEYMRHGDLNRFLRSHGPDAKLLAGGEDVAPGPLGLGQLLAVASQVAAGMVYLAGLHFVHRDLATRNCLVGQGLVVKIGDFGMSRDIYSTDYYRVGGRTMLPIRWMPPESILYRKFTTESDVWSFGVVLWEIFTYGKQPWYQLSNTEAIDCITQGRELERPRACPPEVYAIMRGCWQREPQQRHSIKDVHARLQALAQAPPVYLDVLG

CHO [26] = experiment: Cytotoxicity against CHO cells; assay type: cell-based; settings: Cricetulus griseus

Mitogen-activated protein kinase 14, sequence (Q16539 whole entry): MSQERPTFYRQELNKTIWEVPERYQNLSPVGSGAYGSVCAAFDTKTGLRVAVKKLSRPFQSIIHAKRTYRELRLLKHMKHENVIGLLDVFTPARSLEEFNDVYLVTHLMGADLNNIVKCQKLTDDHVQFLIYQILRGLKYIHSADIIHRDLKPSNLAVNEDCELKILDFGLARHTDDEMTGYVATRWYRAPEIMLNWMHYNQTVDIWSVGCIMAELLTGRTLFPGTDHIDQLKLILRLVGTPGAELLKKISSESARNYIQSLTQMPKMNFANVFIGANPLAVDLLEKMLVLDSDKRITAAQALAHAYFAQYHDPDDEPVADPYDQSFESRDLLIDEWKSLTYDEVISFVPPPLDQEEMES
T1 sequence (P28222 whole entry): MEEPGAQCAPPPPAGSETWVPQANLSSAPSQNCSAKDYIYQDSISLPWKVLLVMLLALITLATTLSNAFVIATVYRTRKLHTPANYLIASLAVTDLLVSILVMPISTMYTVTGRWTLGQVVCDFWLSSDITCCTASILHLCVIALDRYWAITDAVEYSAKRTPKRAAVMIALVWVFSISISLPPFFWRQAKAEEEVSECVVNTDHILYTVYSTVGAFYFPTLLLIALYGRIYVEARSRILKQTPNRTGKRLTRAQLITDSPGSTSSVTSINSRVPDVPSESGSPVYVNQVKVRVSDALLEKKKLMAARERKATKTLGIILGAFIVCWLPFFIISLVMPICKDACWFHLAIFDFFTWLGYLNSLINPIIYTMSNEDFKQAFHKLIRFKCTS
T2 sequence (P04049 whole entry): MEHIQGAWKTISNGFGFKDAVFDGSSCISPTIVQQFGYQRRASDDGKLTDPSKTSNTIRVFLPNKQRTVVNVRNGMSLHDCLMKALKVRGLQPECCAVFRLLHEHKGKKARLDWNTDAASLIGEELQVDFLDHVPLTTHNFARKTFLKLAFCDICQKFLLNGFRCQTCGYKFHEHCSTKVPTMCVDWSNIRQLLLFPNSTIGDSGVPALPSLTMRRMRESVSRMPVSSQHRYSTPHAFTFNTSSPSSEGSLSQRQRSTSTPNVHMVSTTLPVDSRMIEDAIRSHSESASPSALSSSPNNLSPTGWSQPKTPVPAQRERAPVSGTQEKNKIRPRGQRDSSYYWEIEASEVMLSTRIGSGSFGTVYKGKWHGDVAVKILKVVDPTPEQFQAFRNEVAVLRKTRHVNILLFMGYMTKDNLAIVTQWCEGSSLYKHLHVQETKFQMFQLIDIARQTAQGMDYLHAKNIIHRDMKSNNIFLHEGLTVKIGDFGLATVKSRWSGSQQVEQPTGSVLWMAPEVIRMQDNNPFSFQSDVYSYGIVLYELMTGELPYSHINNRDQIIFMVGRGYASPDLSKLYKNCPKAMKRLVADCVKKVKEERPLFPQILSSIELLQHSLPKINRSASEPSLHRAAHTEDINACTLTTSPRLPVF
Cytochrome P450 2C19, sequence (P33261 whole entry): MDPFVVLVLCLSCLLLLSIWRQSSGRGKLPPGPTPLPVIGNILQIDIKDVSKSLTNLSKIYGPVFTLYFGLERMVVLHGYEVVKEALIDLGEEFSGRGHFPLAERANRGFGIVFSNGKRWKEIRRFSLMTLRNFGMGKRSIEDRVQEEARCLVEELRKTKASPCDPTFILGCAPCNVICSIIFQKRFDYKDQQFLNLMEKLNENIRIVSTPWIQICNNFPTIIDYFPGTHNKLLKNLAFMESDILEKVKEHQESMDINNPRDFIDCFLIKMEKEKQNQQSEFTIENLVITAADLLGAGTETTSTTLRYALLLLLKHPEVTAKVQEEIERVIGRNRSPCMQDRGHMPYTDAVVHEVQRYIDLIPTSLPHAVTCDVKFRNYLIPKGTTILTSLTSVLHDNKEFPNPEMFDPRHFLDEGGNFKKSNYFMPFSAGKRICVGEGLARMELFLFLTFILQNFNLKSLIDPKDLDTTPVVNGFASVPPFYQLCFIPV
Cytochrome P450 2C9, sequence (P11712 whole entry): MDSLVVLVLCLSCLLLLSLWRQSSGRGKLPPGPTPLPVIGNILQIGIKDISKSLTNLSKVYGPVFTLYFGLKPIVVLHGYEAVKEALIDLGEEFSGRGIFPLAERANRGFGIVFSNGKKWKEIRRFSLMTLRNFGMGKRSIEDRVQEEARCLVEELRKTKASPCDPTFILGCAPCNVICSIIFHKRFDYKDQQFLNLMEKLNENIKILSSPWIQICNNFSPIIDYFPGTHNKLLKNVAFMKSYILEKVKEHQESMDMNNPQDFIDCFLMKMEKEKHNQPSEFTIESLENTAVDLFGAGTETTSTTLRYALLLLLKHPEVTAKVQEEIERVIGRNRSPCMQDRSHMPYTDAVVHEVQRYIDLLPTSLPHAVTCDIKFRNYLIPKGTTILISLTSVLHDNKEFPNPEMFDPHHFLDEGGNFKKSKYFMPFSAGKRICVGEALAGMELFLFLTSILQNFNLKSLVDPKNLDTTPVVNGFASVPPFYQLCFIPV
Cytochrome P450 3A4, sequence (P08684 whole entry): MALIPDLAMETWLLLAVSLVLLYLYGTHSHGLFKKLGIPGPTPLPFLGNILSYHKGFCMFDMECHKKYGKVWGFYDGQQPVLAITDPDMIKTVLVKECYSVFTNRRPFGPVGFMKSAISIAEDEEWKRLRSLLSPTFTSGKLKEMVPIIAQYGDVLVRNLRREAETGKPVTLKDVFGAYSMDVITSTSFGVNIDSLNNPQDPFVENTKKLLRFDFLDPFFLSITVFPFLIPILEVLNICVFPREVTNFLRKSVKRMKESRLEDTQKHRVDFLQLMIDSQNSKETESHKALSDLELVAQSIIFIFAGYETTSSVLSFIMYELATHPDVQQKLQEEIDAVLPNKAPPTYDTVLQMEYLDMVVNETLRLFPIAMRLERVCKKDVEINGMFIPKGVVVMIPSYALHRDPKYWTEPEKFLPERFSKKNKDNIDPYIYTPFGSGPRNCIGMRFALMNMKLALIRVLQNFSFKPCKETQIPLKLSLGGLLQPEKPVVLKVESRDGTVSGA
Cytochrome P450 2D6, sequence (P10635 whole entry): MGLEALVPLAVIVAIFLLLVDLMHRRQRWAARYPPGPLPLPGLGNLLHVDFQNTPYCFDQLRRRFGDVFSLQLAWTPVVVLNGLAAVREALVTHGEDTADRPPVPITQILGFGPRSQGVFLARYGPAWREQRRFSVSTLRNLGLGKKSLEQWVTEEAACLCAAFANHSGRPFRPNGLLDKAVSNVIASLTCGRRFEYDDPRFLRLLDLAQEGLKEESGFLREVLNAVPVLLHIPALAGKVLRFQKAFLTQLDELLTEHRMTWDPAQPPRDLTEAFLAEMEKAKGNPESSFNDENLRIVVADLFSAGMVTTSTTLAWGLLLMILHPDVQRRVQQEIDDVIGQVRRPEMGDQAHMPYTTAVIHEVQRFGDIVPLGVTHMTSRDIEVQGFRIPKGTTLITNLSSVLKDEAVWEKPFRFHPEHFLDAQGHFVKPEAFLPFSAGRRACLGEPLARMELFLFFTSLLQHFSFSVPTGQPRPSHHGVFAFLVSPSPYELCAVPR

Structure (SMILES): Cc1nnc(-c2ccc(C)c(-c3ccc4c(c3)NC(=O)C43CCCC3)c2)[nH]1
- pIC50 (Blood): 6.90
- Stability (Liver microsomes [1]): Stable
- Stability (Liver microsomes [2]): Stable
- metabolised at 0.5 h, 5 µM [3]: 15%
- metabolised at 0.5 h, 5 µM [4]: 13%
- Stability (Liver microsomes [5]): Stable
- Activity (CHO [6]): 53%
- pIC50 [7]: 8.13

Structure (SMILES): Cc1ccc2c(N)noc2c1-c1ccc2c(c1)NC(=O)C21CCOCC1
- pIC50 (Blood): 6.84
- metabolised at 0.5 h, 5 µM [3]: 9%
- metabolised at 0.5 h, 5 µM [4]: 3%
- Stability (Liver microsomes [5]): Stable
- Papp A→B at 12.5 µM [8]: 28 ×10⁻⁶ cm/s
- Papp B→A at 12.5 µM [9]: 16 ×10⁻⁶ cm/s
- Activity (CHO [10]): 16%
- half-life [11]: 1.9 h
- Cmax [12]: 752 ng/mL
- clearance [13]: 13.8 mL/min/kg
- AUC(0-inf) [14]: 1230 ng·h/mL
- Vd [15]: 2 L/kg
- MRT [16]: 2.5 h
- Cmax [17]: 141 ng/mL
- AUC(0-inf) [18]: 961 ng·h/mL
- bioavailability [19]: 8%
- pIC50 [7]: 8.30

Structure (SMILES): Cc1nnc(-c2ccc(C)c(-c3ccc4c(c3)NC(=O)C43CCOCC3)c2)[nH]1
- pIC50 (Cytochrome P450 3A4): < 4.60
- pIC50 (Cytochrome P450 2C9): < 4.60
- pIC50 (Cytochrome P450 2C19): < 4.60
- pIC50 (Cytochrome P450 2D6): < 4.60
- pIC50 (Blood): 7.03
- Stability (Liver microsomes [1]): Stable
- Stability (Liver microsomes [2]): Stable
- metabolised at 0.5 h, 5 µM [3]: 23%
- metabolised at 0.5 h, 5 µM [4]: < 5%
- Stability (Liver microsomes [5]): Stable
- Papp A→B at 12.5 µM [8]: 18 ×10⁻⁶ cm/s
- Papp B→A at 12.5 µM [9]: 27 ×10⁻⁶ cm/s
- Activity (CHO [10]): 48%
- half-life [11]: 3.1 h
- Cmax [12]: 1720 ng/mL
- clearance [13]: 4.2 mL/min/kg
- AUC(0-inf) [14]: 4060 ng·h/mL
- Vd [15]: 1 L/kg
- MRT [16]: 4 h
- Cmax [17]: 1100 ng/mL
- AUC(0-inf) [18]: 11700 ng·h/mL
- bioavailability [19]: 29%
- inhibition (Rattus norvegicus): Dose-dependent effect
- ED50 (Rattus norvegicus; po): 0.69 mg/kg
- inhibition at 10 µM (hERG): 49%
- pIC50 [20]: 5.00
- pIC50 [21]: 5.80
- pIC50 [22]: 5.11
- pIC50 (Cytochrome P450 1A2): < 4.60
- pIC50 [7]: 8.12
- inhibition [23]: > 50%
- inhibition [24]: > 50%
- inhibition [25]: > 50%

Structure (SMILES): Cc1ccc2c(NC3CC3)noc2c1-c1ccc2c(c1)NC(=O)C21CCCC1
- pIC50 (Blood): 8.70

Structure (SMILES): Cc1nc(-c2ccc(C)c(-c3ccc4c(c3)NC(=O)C43CCCC3)c2)no1
- Stability (Liver microsomes [1]): Stable
- Stability (Liver microsomes [2]): Stable
- pIC50 [7]: 6.23

Structure (SMILES): Cc1noc(-c2ccc(C)c(-c3ccc4c(c3)NC(=O)C43CCCC3)c2)n1
- Stability (Liver microsomes [1]): Stable
- Stability (Liver microsomes [2]): Stable
- pIC50 [7]: 6.13

Structure (SMILES): Cc1ncc(-c2ccc(C)c(-c3ccc4c(c3)NC(=O)C43CCOCC3)c2)[nH]1
- Stability (Liver microsomes [1]): Stable
- Stability (Liver microsomes [2]): Stable
- pIC50 [7]: 6.06

Structure (SMILES): Cc1nnc(-c2ccc(C)c(-c3ccc4c(c3)NC(=O)C43CCN(S(C)(=O)=O)CC3)c2)[nH]1
- pIC50 (Blood): 7.30
- metabolised at 0.5 h, 5 µM [3]: < 5%
- metabolised at 0.5 h, 5 µM [4]: 6%
- Stability (Liver microsomes [5]): Stable
- Papp A→B at 12.5 µM [8]: 2 ×10⁻⁶ cm/s
- Papp B→A at 12.5 µM [9]: 45 ×10⁻⁶ cm/s
- pIC50 (CHO [26]): 4.00
- half-life [11]: 3.8 h
- Cmax [12]: 1300 ng/mL
- clearance [13]: 17.2 mL/min/kg
- AUC(0-inf) [14]: 1030 ng·h/mL
- Vd [15]: 1.75 L/kg
- MRT [16]: 1.8 h
- Cmax [17]: 632 ng/mL
- AUC(0-inf) [18]: 1370 ng·h/mL
- bioavailability [19]: 13%

Structure (SMILES): Cc1ccc2c(N)noc2c1-c1ccc2c(c1)NC(=O)C21CCC(F)(F)CC1
- pIC50 (Blood): 6.86
- pIC50 [7]: 8.92

Structure (SMILES): Cc1cnc(-c2ccc(C)c(-c3ccc4c(c3)NC(=O)C43CCOCC3)c2)[nH]1
- Stability (Liver microsomes [1]): Stable
- Stability (Liver microsomes [2]): Stable
- pIC50 [7]: 6.76

Structure (SMILES): O=C1Nc2cc(-c3cccc4c(NC5CC5)noc34)c(Cl)cc2C12CCCC2
- pIC50 (Blood): 6.36

Structure (SMILES): Cc1ccc(-c2ncn[nH]2)cc1-c1ccc2c(c1)NC(=O)C21CCCC1
- pIC50 (Blood): 6.60
